The target in data set [1] is T1, Retinoic acid receptor alpha/Retinoid X receptor alpha (Homo sapiens, UniProt P10276).
T1 sequence (P10276 whole entry): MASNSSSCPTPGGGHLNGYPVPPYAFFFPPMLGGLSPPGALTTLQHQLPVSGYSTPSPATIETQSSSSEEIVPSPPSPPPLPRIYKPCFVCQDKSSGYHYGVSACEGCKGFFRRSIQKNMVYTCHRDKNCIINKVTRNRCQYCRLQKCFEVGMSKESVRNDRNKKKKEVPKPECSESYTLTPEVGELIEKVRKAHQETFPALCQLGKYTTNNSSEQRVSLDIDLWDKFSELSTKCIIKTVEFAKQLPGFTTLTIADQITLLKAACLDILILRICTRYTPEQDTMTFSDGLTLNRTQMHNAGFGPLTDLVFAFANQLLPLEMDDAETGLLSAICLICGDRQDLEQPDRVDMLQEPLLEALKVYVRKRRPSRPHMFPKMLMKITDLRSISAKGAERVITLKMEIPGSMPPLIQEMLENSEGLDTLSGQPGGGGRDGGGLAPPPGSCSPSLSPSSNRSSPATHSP
T1 sequence (P19793 whole entry): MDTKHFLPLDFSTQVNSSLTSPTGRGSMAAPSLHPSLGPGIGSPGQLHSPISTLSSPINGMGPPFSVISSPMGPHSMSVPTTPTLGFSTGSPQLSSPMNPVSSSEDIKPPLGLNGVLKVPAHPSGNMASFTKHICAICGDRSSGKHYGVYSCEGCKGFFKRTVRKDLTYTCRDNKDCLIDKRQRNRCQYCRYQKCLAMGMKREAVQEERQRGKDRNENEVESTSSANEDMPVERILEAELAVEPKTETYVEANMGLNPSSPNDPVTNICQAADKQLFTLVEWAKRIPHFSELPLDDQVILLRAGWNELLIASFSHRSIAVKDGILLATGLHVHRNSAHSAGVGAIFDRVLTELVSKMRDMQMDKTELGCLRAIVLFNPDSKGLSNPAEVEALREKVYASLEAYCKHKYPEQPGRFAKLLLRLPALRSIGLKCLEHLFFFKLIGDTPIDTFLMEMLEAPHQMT
Briefly: Displacement of [3H]-TTNPB from RARalpha/RXRalpha (unknown origin) expressed in baculovirus expression system by scintillation proximity assay.

In data set [2] the target is T2, Retinoic acid receptor gamma (Homo sapiens) (UniProt P13631).
T2 sequence (whole entry): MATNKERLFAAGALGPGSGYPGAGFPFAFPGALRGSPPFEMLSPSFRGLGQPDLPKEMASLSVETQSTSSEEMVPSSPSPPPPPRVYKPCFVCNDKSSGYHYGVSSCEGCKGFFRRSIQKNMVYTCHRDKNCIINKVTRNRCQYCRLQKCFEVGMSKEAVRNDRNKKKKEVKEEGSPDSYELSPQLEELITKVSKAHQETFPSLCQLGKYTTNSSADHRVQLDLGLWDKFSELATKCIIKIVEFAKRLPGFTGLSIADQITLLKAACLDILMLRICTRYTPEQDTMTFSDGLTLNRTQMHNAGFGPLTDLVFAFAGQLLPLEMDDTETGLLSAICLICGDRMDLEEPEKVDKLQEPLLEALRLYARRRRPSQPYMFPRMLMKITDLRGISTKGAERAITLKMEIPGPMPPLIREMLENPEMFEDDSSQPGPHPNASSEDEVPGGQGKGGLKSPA
Nature of the data set: Antagonist activity at RARgamma-LBD (unknown origin) expressed in HEK-293 cells assessed as inhibition of ATRA induced Gal4/luciferase gene expression after 24 hrs relative to ATRA. The note with it: HEK293. It is filed as cell-based.

Data set [3] has as its target T3, Retinoic acid receptor RXR-alpha/gamma (Homo sapiens, UniProt P13631+P19793).
T3 sequence (P13631 whole entry): T2 sequence (whole entry)
T3 sequence (P19793 whole entry): T1 sequence (P19793 whole entry)
Briefly: Displacement of [3H]-TTNPB from RARgamma/RXRalpha (unknown origin) expressed in baculovirus expression system by scintillation proximity assay.

The target in data set [4] is T2, Retinoic acid receptor gamma (Homo sapiens). Nature of the data set: Antagonist activity at RARgamma-LBD (unknown origin) expressed in HEK-293 cells assessed as inhibition of ATRA induced Gal4/luciferase gene expression after 24 hrs. It counts as cell-based. The note with it: HEK293.
Data set [5] is described as follows: Selectivity index, ratio of Ki for RARalpha/RXRalpha (unknown origin) to Ki for RARgamma/RXRalpha (unknown origin) expressed in baculovirus expression system. More on the design: species or system Homo sapiens.
The species named for another data set is Homo sapiens. Nature of the data set: Selectivity index, ratio of Ki for RARbeta/RXRalpha (unknown origin) to Ki for RARgamma/RXRalpha (unknown origin) expressed in baculovirus expression system.
Data set [6] deals with T4, Retinoic acid receptor RXR-alpha/Retinoic acid receptor beta (Homo sapiens, UniProt P10826).
T4 sequence (P10826 whole entry): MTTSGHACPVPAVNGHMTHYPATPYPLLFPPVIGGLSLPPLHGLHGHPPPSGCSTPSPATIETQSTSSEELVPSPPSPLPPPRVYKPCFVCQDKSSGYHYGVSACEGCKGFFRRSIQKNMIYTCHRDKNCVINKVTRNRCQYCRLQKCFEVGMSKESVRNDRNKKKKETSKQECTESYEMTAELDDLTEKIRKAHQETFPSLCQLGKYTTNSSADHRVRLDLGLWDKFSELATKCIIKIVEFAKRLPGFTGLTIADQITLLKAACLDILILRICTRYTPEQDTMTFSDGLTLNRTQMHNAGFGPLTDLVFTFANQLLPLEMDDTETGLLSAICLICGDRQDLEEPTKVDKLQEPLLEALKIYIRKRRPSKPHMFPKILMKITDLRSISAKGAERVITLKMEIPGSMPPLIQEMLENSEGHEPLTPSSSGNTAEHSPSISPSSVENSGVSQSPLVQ
T4 sequence (P19793 whole entry): T1 sequence (P19793 whole entry)
Nature of the data set: Displacement of [3H]-TTNPB from RARbeta/RXRalpha (unknown origin) expressed in baculovirus expression system by scintillation proximity assay.

Data set [7] is described as follows: Solubility of the compound in simulated intestinal fluid. It counts as ADME.
Data set [8] addresses T5, Retinoic acid receptor beta (Homo sapiens) (UniProt P10826).
T5 sequence (whole entry): T4 sequence (P10826 whole entry)
Nature of the data set: Antagonist activity at RARbeta-LBD (unknown origin) expressed in HEK-293 cells assessed as inhibition of ATRA induced Gal4/luciferase gene expression after 24 hrs. It counts as cell-based. The conditions noted are these: HEK293.

Data set [9] has as its system Rattus norvegicus. Nature of the data set: Analgesic activity in MIA-induced osteoarthritis-like joint pain rat model assessed as reduction in differential weight bearing between contralateral and ipsilateral limbs administered on day 9 post MIA challenge as single oral dose. The conditions noted are these: 216 h. It counts as functional. The method in brief: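 Rats received a single intraarticular injection of mono-iodoacetate into one hind limb joint. Joint pain read as differential weight bearing between contralateral and ipsilateral limbs. Compound given as a single oral dose on the day of testing. ED50 derived from the dose-response.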

Data set [10] in a line: AUC in rat at 0.72 mg/kg, po administered for 14 days. It counts as ADME, organism-based. The note with it: in vivo.
For data set [11], the system named is Rattus norvegicus. Nature of the data set: Toxicity in rat assessed as testicular degeneration at 10 mg/kg, po administered for 14 days. It counts as organism-based. The conditions noted are these: in vivo, 336 h.
Data set [12] can be described thus: AUC in rat at 10 mg/kg, po administered for 14 days. The note with it: in vivo. It counts as ADME, organism-based.
The nature of data set [13]: Oral bioavailability in rat at 10 mg/kg measured up to 14 days. It counts as ADME, organism-based. The conditions noted are these: in vivo.
Data set [14] deals with T6, Retinoic acid receptor alpha (Homo sapiens, UniProt P10276).
T6 sequence (P10276 whole entry): T1 sequence (P10276 whole entry)
Nature of the data set: Antagonist activity at RARalpha-LBD (unknown origin) expressed in HEK-293 cells assessed as inhibition of ATRA induced Gal4/luciferase gene expression after 24 hrs. It is filed as cell-based, HEK293.

Data set [15] can be described thus: AUC in rat at 30 mg/kg, po administered for 14 days. It is filed as ADME, organism-based. The conditions noted are these: in vivo.
Data set [16] relates to Rattus norvegicus. Briefly: Toxicity in rat assessed as testicular degeneration at 30 mg/kg, po administered for 14 days. It is filed as organism-based. The conditions noted are these: in vivo, 336 h.

This is an account of results in ChEMBL document CHEMBL3813675, “Identification of potent and selective retinoic acid receptor gamma (RARγ) antagonists for the treatment of osteoarthritis pain using structure based drug design” (Bioorg Med Chem Lett, 2016).

SMILES strings stand for the structures.

Turning to `CC1(C)CC=C(c2ccccc2)c2cc(/C=C/c3ccc(C(=O)O)cc3)ccc21`, the values for the Ki in data set [1] and in data set [3] were 7.7 nM and 17.3 nM, respectively. The Imax in data set [2] was over 100%. Moreover, the Kb in [4] stood at 18.5 nM.
As for `CC1(C)CCC(C)(C)c2cc(-c3cc(-c4ccc(C(=O)O)cc4)nn3-c3ccc(S(C)(=O)=O)cc3)ccc21`, the values for the inhibition constant Ki in [1], in [6] and in data set [3] were 2.8 nM, 5.2 nM and 0.27 nM, respectively. The “Ratio Ki” value (in data set [5]; in the data set listed under Homo sapiens) was 10 in each case. Further, in data set [2], the Imax is over 100%. In addition, in [4], the antagonist equilibrium constant (Kb) is 2.2 nM.
As for `CC(C)(C)c1cc(-c2cc(-c3ccc(C(=O)O)cc3)nn2-c2ccc(S(C)(=O)=O)cc2)cc(C(C)(C)C)c1`, the Ki in [1] is 461 nM; in data set [6], 995 nM; in [3] it was 4.4 nM. For the same compound, the figures for the “Ratio Ki” value (in data set [5]; in the data set listed under Homo sapiens) were 106 and 228, respectively. This compound returned a solubility in [7] (simulated gi fluid) of under 0.1 µg/mL. Also, the Imax in data set [2] is over 100%. In addition, in data set [4], the antagonist dissociation constant (Kb) is 13.5 nM.
On to `CC(C)(C)c1cc(-c2cc(-c3ccc(C(=O)O)cc3)nn2-c2ccc(C(=O)N3CCOCC3)cc2)cc(C(C)(C)C)c1`, for which the inhibition constant Ki was over 1700 nM in [1], over 2980 nM in [6] and 2.3 nM in data set [3]. Besides, the “Ratio Ki” value in [5] is over 752; in the data set filed under Homo sapiens, over 1320. In addition, in data set [2], the Imax is over 100%. For the same compound, in data set [4], the antagonist equilibrium constant (Kb) came out at 7.2 nM.
Turning to `CC(C)c1cc(-c2cc(-c3ccc(C(=O)O)cc3)nn2-c2ccc(S(C)(=O)=O)cc2)cc(C(C)(C)C)c1`, the Ki came out at 87 nM in data set [1], 131 nM in [6] and 1.6 nM in [3]. Further, in data set [5], the “Ratio Ki” value turned out to be 54.
Consider `CN(C)S(=O)(=O)c1ccc(-n2nc(-c3ccc(C(=O)O)cc3)cc2-c2cc(C(C)(C)C)cc(C(C)(C)C)c2)cc1`, for which the Ki is over 1700 nM in [1], over 2980 nM in data set [6] and 4.1 nM in data set [3]. Also, the “Ratio Ki” value in [5] was over 414; in the data set listed under Homo sapiens, over 725. In [2], the Imax was over 100%. The Kb in data set [4] came out at 11.1 nM.
With `CN(C)C(=O)c1ccc(-n2nc(-c3ccc(C(=O)O)cc3)cc2-c2cc(C(C)(C)C)cc(C(C)(C)C)c2)cc1`, the Ki in [1] is over 1700 nM; in data set [6], over 2980 nM; in data set [3], 2.2 nM. Also, the “Ratio Ki” value in data set [5] is over 766; in the data set listed under Homo sapiens, over 1340. In data set [2], the Imax was over 100%. Besides, the antagonist equilibrium constant (Kb) in [4] came to 21.3 nM.
On to `CC(C)(C)c1cc(-c2cc(-c3ccc(C(=O)O)cc3)nn2-c2ccc(C(N)=O)cc2)cc(C(C)(C)C)c1`, for which the Ki in [1] is over 1700 nM; in data set [6], over 2980 nM; in data set [3], 1.4 nM. Moreover, the “Ratio Ki” value in data set [5] is over 1259; in the data set filed under Homo sapiens it was over 2210. The Imax in data set [2] turned out to be 79%. Further, the Kb in data set [4] is 14.7 nM.
Regarding `Cc1cc(-c2cc(-c3ccc(C(=O)O)cc3)nn2-c2ccc(S(C)(=O)=O)cc2)cc(C(C)(C)C)c1`, the inhibition constant Ki in [1] turned out to be 6.2 nM; in data set [6] it was 10 nM; in [3] it was 1.1 nM. Also, the “Ratio Ki” value in data set [5] is 5.6.
Take `CN1CCN(C(=O)c2ccc(-n3nc(-c4ccc(C(=O)O)cc4)cc3-c3cc(C(C)(C)C)cc(C(C)(C)C)c3)cc2)CC1`: the inhibitory constant (Ki) is over 1700 nM in [1], over 2980 nM in [6] and 1.1 nM in data set [3]. Besides, the results for the antagonist dissociation constant (Kb) in data set [8], in data set [14] and in [4] were 1510 nM, over 4440 nM and 7.1 nM, respectively. Also, the ED50 with Rattus norvegicus [9] was 0.724 mg/kg. Moreover, the “Ratio Ki” value in data set [5] is over 1560; in the data set filed under Homo sapiens, over 2730. Moreover, the solubility in data set [7] (simulated intestinal fluid, read-out: solubility) was over 1000 µg/mL. Moreover, the AUC at 336 h in [10] was 154 ng·h/mL; in data set [12], 9100 ng·h/mL; in data set [15], 36800 ng·h/mL. The Activity result in the data set on Rattus norvegicus [11] was “Non-toxic”; in the data set with Rattus norvegicus [16] it was “Toxic”. In addition, in data set [2], the Imax was over 100%. In addition, the bioavailability in data set [13] is 26%.
As for `CC(C)(C)c1cccc(-c2cc(-c3ccc(C(=O)O)cc3)nn2-c2ccc(S(C)(=O)=O)cc2)c1`, the inhibitory constant (Ki) in [1] came out at 1.8 nM; in data set [6], 4.3 nM; in [3], 1.1 nM. The “Ratio Ki” value in data set [5] is on record as 1.6.
